hERG rescue – shields human hERG channel from block by proarrhythmic agents; Q12809; CHO-hERG, FluxOR thallium flux, dofetilide IC70 present; activation (rescue from dofetilide block), less the hit threshold, % at 10 µM; actives 0.51% (n = 310,000); AID 1511;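 active = activation above the mean of controls blocked by dofetilide plus 5 SD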;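 also: thallium influx through hERG after potassium depolarization seen as dye fluorescence rise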
KCNQ1 act – human KCNQ1 channel potentiation or activation; CHO-K1 KCNQ1, thallium flux FluxOR fluorescence; stronger effect = higher value; B-score at 10 µM; actives 0.35% (n = 310,000);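 active = fluorescence ratio B-score, a plate-corrected score, at least three library SD, with initial intensity B-score within 5 SD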
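System: Stable KCNQ1 CHO-K1 line | Incubation: 90 min dye loading and 20 min compound exposure, both at room temperature | Measure: Ratio B score | Medium: Assay buffer for compound exposure, DMSO matched across wells | Compound dosing: Single-concentration screen | Probe or stimulus: K+/Tl+ depolarizing stimulus | Measured by: Kinetic FluxOR fluorescence, 10 s baseline plus 110 s post-stimulus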
KCNQ1 block – inhibitors of human KCNQ1 potassium channel. CHO-K1 KCNQ1, FluxOR thallium flux fluorescence; stronger effect = higher value. P51787. B-score at 10 µM. AID 2642. actives 1.3% (n = 310,000);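 active = compounds whose thallium flux B-score, printed positive for inhibition, exceeds three library SD while starting fluorescence stays within three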;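 also: channel opened by potassium depolarization with thallium stimulus after 20 min compound exposure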
KCNK3 inh – human KCNK3 channel inhibition, primary screen | O14649 | CHO-KCNK3 thallium flux, FluxOR fluorescence; stronger effect = lower value | B-score at 10 µM | actives 0.84% (n = 340,000);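 active = B-score under library mean minus 4 SD, starting fluorescence ratio at most library mean plus 5 SD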;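 also: more negative B-score means stronger inhibition of thallium flux through KCNK3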
KCNK9 block – inhibitors of human KCNK9 two-pore domain potassium channel; HEK293 KCNK9, FluxOR thallium flux fluorescence; stronger effect = lower value; B-score at 10 µM; actives 1.2% (n = 310,000);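 active = ratio B-score over 3 SD below the library mean, with starting fluorescence within 5 SD of its mean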;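 also: negative B-score means less thallium flux so channel inhibition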
KCNQ1 block val – confirmation of human KCNQ1 potassium channel inhibitors | shares compounds with KCNQ1 block | KCNQ1 cell line, FluxOR thallium flux fluorescence | inhibition, % at 10 µM | actives 93% (n = 1,600);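 active = primary screen active, with duplicate mean exceeding buffer control mean plus 3 SD of buffer wells, cut at about 28% in these data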;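 also: 0% = buffer control ratio and 100% = XE991 inhibitor control ratio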
CHO KCNQ1 ctr – counter-screen for KCNQ1 inhibitors: effect in parental CHO cells; shares compounds with KCNQ1 block; parental CHO-K1, FluxOR thallium flux fluorescence ratio; stronger effect = lower value; zero means no signal rise above baseline; fluorescence ratio (Tl flux) at 10 µM; actives 21% (n = 1,600);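 active = mean of duplicate thallium-flux fluorescence ratios in parental host cells more than 5 SD below the buffer control mean, cut at about 0.38 in these data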;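 also: ratio is peak minus minimum fluorescence divided by baseline fluorescence; actives read low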
KCNQ1 ephys val – human KCNQ1 inhibition validated by electrophysiology. actives 20% (n = 490). AID 624120. calls only at 10 µM. shares compounds with KCNQ1 block. KCNQ1-CHO cells, automated patch clamp current;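 active = KCNQ1 current drop exceeding 3 SD of negative control wells, seen in both duplicate runs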;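 also: steady state current during a 2 s step from -80 to +40 mV; negative values mean current inhibition and positive values mean potentiation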
KCNQ2 spec – selectivity of KCNQ1 inhibitors: inhibition of rat KCNQ2 channel | inhibition, % at 10 µM | KCNQ2 cells, FluxOR thallium flux fluorescence | actives 71% (n = 1,600) | shares compounds with KCNQ1 block;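 active = mean percent inhibition of the KCNQ2 thallium signal more than 5 SD above the buffer-only control wells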;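 also: KCNQ2 expressed in CHO cells; 0% = buffer control wells and 100% = XE-991 inhibitor control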
Target sequence (O88943 whole entry, looked up): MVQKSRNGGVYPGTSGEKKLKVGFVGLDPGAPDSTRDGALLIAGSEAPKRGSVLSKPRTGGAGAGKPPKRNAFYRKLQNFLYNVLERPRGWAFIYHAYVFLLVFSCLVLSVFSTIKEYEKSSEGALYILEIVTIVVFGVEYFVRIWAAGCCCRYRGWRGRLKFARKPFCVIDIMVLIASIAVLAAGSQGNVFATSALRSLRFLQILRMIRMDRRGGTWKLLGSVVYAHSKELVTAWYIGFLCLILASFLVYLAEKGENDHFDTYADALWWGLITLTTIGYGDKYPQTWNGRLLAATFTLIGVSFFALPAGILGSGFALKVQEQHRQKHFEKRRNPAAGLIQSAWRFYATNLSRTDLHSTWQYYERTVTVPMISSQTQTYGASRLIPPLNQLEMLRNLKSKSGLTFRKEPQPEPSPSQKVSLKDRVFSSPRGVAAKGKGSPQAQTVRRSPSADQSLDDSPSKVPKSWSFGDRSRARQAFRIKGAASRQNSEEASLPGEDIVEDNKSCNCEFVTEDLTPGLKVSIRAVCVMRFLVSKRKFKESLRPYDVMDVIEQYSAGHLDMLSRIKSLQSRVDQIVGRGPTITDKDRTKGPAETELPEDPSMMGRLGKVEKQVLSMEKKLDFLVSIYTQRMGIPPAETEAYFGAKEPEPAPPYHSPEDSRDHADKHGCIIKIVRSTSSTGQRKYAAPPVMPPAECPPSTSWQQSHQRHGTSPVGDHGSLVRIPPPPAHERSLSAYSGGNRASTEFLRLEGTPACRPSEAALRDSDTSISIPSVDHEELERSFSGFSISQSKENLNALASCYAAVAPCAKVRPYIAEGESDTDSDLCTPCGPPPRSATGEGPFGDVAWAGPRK
KCNQ1-KCNE1 inh – selectivity of KCNQ1 inhibitors: inhibition of human KCNQ1/KCNE1 channel; shares compounds with KCNQ1 block; KCNQ1/KCNE1 cells, FluxOR thallium flux fluorescence; inhibition, % at 10 µM; actives 77% (n = 1,600);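 active = mean percent inhibition of duplicate wells above the buffer-only control mean plus 3 SD of those controls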;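 also: 0% = buffer only wells and 100% = XE-991 inhibitor control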
Starred values were filed as active, the others as inactive; i = inactive; . = no result shown; + = active, no number. The list is not random: actives were taken first. Their share in the collection is about 3.1%.

SMILES	hERG rescue	KCNQ1 act	KCNQ1 block	KCNK3 inh	KCNK9 block	KCNQ1 block val	CHO KCNQ1 ctr	KCNQ2 spec	KCNQ1-KCNE1 inh	others
CCN(C(=O)COC(=O)Cc1c[nH]c2ccccc12)c1c(N)n(Cc2ccccc2)c(=O)[nH]c1=O	-7	i	i	i	i	.	.	.	.
Cc1ccc(NC(=O)Nc2cccnc2)cc1Cl	-17	i	7*	i	i	66*	0.51	i	i
O=C(CCS(=O)(=O)c1ccccc1)Nc1nc2c(s1)COc1ccccc1-2	-22	i	6*	i	i	54*	0.51	59%*	54%*
COc1ccc(C(=O)C2CCCN(C(=O)c3csc(C(C)=O)c3)C2)c(C)c1 (centres undefined)	-6	i	i	i	i	.	.	.	.
C=CCNC1=C(Cl)C(=O)c2ccccc2C1=O	-4	i	i	i	i	.	.	.	.
N#CC(c1ccccc1)(c1ncc(C(F)(F)F)cc1Cl)N1CCOCC1 (centres undefined)	-11	i	6*	i	i	74*	0.47	99%*	84%*
CCOC(=O)c1cnc2ccc(OCC)cc2c1N1CCN(c2ccccc2OC)CC1	-16	i	11*	i	i	130*	0.33*	141%*	182%*
CC(=O)c1cccc(NC(=O)c2ccc3c(c2)CCN3S(=O)(=O)c2ccccc2)c1	-9	i	6*	i	i	65*	0.53	i	78%*
COCCn1cnnc1SCC(=O)Nc1ccc(N2CCCCC2)cc1	.	.	.	i	.	.	.	.	.
COc1cccc(CNC(=O)CCNC(=O)Cn2ccc3ccccc3c2=O)c1	-17	i	7*	i	i	0	0.56	i	i
CCOc1ccc(Nc2nc(NCC3CCCO3)c3ccccc3n2)cc1 (centres undefined)	-30	i	11*	i	i	134*	0.39	81%*	132%*	KCNQ1 ephys val=i
FC(F)(F)c1cccc(Cn2c3[n+](c4ccc(C(F)(F)F)cc42)CCCCC3)c1	-19	i	i	i	i	.	.	.	.
Cc1onc(-c2ccccc2Cl)c1C(=O)N[C@@H](C)c1ccccc1	-11	i	i	i	i	.	.	.	.
Fc1ccc2[nH]c3c(c2c1)CN(C(=S)NCc1ccccc1)CC3	-14	i	7*	i	i	100*	0.49	102%*	88%*	KCNQ1 ephys val=i
Cc1ccc(C2=NCCn3nc4cc(C(F)(F)F)ccc4c32)cc1	.	.	.	i	.	.	.	.	.
COc1ccc(CSc2nc3ccccc3c(=O)n2CCCN2CCOCC2)cc1F	-25	i	i	i	i	.	.	.	.
CCOc1ccc(C(=O)Nc2ccc(N3CCN(C(C)=O)CC3)cc2)cc1[N+](=O)[O-]	-8	i	i	i	i	.	.	.	.
Cc1cc(C)nc(NC(=NCCc2c[nH]c3ccccc23)NC(=O)Nc2ccc(Cl)c(Cl)c2)n1	-9	i	i	i	i	.	.	.	.
O=C(O)c1cccc(NC(=O)C23CC4CC(C2)CC(n2cnc(Cl)n2)(C4)C3)c1	-9	i	i	i	i	.	.	.	.
COC(=O)c1c(C)oc2ccc(N(C(=O)c3ccncc3)S(=O)(=O)c3ccc(C)cc3C)cc12	-11	i	9*	i	i	135*	0.39	127%*	131%*	KCNQ1 ephys val=i
Cc1ccccc1Cn1c(=N)n(CC(O)c2ccco2)c2ccccc21 (centres undefined)	-13	i	i	i	i	.	.	.	.
Cc1ccsc1C(=O)OCc1csc(-c2ccccc2)n1	-12	i	7*	i	-7.8*	146*	0.41	127%*	+	KCNQ1 ephys val=i
Cc1cccc(N2C(=O)c3cccc4c(N(C)CCO)ccc(c34)C2=O)c1	-17	i	7*	i	i	122*	0.25*	i	i
COC(=O)c1ccc(C2=NOC(C)(c3nnc(Cc4ccccc4)o3)C2)cc1 (centres undefined)	-12	i	i	i	i	.	.	.	.
O=C(O)c1ccccc1NC(=O)c1cc(-c2ccccc2)nc2ccccc12	-31	i	7*	i	i	70*	0.48	82%*	120%*
SMILES	hERG rescue	KCNQ1 act	KCNQ1 block	KCNK3 inh	KCNK9 block	KCNQ1 block val	CHO KCNQ1 ctr	KCNQ2 spec	KCNQ1-KCNE1 inh	others
O=C(COC(=O)c1ccc(S(=O)(=O)N2CCCC2)cc1)Nc1ccccc1	.	.	.	i	.	.	.	.	.
CC(C)CCN1C(=O)c2cccc3c(N)ccc(c23)C1=O	-42	i	24*	i	i	+	0.0055*	i	i
O=C(CN1CCOCC1)NNC(=O)c1ccc(Cl)cc1	.	.	.	i	.	.	.	.	.
COc1ccc(NC(=O)COC(=O)CNC(=O)COc2ccccc2)cc1OC	.	.	.	i	.	.	.	.	.
Cc1csc2ncnc(NC3CCN(Cc4ccccc4)CC3)c12	-17	i	8*	i	i	26*	0.53	i	57%*
O=C(NNC(=O)c1ccccc1Br)c1cnccn1	.	.	.	i	.	.	.	.	.
O=c1ccc2c(-c3ccccc3)c3ccc(O)cc3oc-2c1	-50	i	24*	i	i	+	0*	i	i
CCSc1nnc(-c2sc3nnc(-c4ccccc4)c(-c4ccccc4)c3c2N)o1	-27	i	14*	i	i	+	0.14*	i	i
O=C(Nc1cccc(Cl)c1)C1CCN(C(=O)c2cccs2)CC1	-6	i	i	i	i	.	.	.	.
COc1ccc(CC(=O)NNC(=O)c2ccc(NC(C)=O)cc2)cc1	-9	i	i	i	i	.	.	.	.
CCc1cc2c(=O)n(Cc3ccco3)c(SCC(=O)NCC3CCCO3)nc2s1 (centres undefined)	-5	i	i	i	i	.	.	.	.
COc1ccc2c(c1)c(CC(=O)Nc1ccccc1OC)c(C)n2C(=O)c1ccc(Cl)cc1	-7	i	7*	i	i	43*	0.39	91%*	48%*
O=C(c1cc(COc2cccc(C(F)(F)F)c2)on1)N1CCC(Oc2cccnc2)CC1	-16	i	8*	i	i	132*	0.45	96%*	85%*	KCNQ1 ephys val=i

Source: PubChem (Johns Hopkins Ion Channel Center)
